Assay [1] deals with Glycogen synthase kinase-3 (Homo sapiens, UniProt P49840+P49841). The experiment in a line: Inhibition of GSK3alpha/beta in presence of 15 uM ATP. It counts as protein assay. The method, boiled down: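 Assayed against GSK-3α/β using GS-1 peptide as substrate, final ATP 15 μM; conditions otherwise follow earlier published method.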
Assay [2] deals with Cyclin-dependent kinase 1/cyclin B (Homo sapiens, UniProt P06493). Description: Inhibition of CDK1/cyclinB in presence of 15 uM ATP. It counts as protein-complex assay.
Assay [3] deals with Cyclin-dependent kinase 5/CDK5 activator 1 (Homo sapiens, UniProt Q00535). The experiment in a line: Inhibition of CDK5/p25 in presence of 15 uM ATP. In kind it is protein-complex assay. The method, boiled down: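 Kinase activity assayed with histone H1 as protein substrate and ATP at 15 μM final; procedure otherwise as previously described.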
Cyclin-dependent kinase 5/CDK5 activator 1, sequence (Q00535 whole entry): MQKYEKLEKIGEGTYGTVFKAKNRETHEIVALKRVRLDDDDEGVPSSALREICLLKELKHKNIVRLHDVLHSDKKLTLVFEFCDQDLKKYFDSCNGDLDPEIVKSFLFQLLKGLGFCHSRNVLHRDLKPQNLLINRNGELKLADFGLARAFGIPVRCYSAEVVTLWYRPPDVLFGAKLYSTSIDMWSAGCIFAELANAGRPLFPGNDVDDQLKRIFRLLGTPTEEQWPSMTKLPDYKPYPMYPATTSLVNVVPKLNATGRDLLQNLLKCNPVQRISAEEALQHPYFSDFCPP
Cyclin-dependent kinase 5/CDK5 activator 1, sequence (Q15078 whole entry, further chain): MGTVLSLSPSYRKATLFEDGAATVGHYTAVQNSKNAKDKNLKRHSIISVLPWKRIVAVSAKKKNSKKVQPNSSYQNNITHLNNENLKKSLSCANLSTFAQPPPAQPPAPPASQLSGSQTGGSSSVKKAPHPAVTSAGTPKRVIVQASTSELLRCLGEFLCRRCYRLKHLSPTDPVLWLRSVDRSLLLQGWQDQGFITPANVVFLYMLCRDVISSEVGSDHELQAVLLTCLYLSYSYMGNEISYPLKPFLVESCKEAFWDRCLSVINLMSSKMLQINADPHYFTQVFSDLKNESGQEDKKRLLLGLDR

For `CCn1cnc2ccc3nc(C(=N)NC(C)C)sc3c2c1=O`, the IC50 in assay [1] was 7.2 µM.

Regarding `CCn1cnc2ccc3nc(C4=NCCN4)sc3c2c1=O`, the IC50 was 4.2 µM in assay [1], more than 100 µM in assay [2] and more than 100 µM in assay [3].

As for `CC(C)n1cnc2ccc3nc(C(=N)NCCN(C)C)sc3c2c1=O`, the 50% inhibitory concentration (IC50) in assay [1] worked out at 0.56 µM; in assay [2], 10 µM; in assay [3], 4 µM.

In the case of `CC(C)CCn1cnc2ccc3nc(C4=NCCN4)sc3c2c1=O`, the 50% inhibitory concentration (IC50) in assay [1], in assay [2] and in assay [3] was more than 10 µM each time.

For `CCn1cnc2ccc3nc(C(=N)NCCN(C)C)sc3c2c1=O`, the concentration for half-maximal inhibition (IC50) in assay [1] amounted to 1.3 µM.

Turning to `CCCn1cnc2ccc3nc(C4=NCCN4)sc3c2c1=O`, the IC50 was 1.6 µM in assay [1], more than 100 µM in assay [2] and more than 100 µM in assay [3].

As to `CC(C)Cn1cnc2ccc3nc(C4=NCCN4)sc3c2c1=O`, the figures for the IC50 in assay [1], in assay [2] and in assay [3] were 4.6 µM, 85 µM and more than 100 µM, respectively.

`O=c1c2c(ccc3nc(C4=NCCN4)sc32)ncn1Cc1ccccc1`: the IC50 in assay [1] and in assay [3] was more than 10 µM each time.

Consider `COc1ccc(Cn2cnc3ccc4nc(C5=NCCN5)sc4c3c2=O)cc1`, for which the IC50 in assay [1] and in assay [2] was more than 10 µM each time.

For `CC(C)NC(=N)c1nc2ccc3ncn(C(C)C)c(=O)c3c2s1`, the IC50 in assay [1] was 9.4 µM.

Consider `CC(C)n1cnc2ccc3nc(C4=NCCN4)sc3c2c1=O`, for which the IC50 was 1.6 µM in assay [1], more than 100 µM in assay [2] and more than 100 µM in assay [3].

Values taken from ChEMBL document CHEMBL1138085, “Thiazolo[5,4-f]quinazolin-9-ones, inhibitors of glycogen synthase kinase-3” (Bioorg Med Chem Lett, 2006).
